From ChEMBL document CHEMBL3396951, “Design, synthesis and SAR studies of GABA uptake inhibitors derived from 2-substituted pyrrolidine-2-yl-acetic acids” (Bioorg Med Chem, 2015) come the findings set out here.

Holding throughout (type): cell-based
Experiment [1] deals with T1, GABA transporter 4 (Mus musculus, UniProt P31650).
T1 sequence (P31650 whole entry): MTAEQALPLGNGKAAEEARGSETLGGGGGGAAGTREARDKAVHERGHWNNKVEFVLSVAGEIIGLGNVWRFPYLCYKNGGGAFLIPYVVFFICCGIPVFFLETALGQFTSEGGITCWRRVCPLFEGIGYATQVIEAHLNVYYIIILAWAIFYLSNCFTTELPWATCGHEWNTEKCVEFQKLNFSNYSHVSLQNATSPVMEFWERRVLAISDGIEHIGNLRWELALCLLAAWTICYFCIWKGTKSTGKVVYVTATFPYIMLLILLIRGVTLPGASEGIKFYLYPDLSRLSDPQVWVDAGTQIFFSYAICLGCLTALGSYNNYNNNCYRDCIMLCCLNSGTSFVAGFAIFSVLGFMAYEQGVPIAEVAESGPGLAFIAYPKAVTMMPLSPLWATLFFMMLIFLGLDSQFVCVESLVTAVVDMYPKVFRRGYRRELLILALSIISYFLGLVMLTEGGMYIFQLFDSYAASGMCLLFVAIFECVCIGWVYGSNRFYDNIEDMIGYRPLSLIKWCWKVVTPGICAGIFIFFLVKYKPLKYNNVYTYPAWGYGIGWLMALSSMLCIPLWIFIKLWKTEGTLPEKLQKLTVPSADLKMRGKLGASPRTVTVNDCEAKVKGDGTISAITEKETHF
In words: Inhibition of mouse GAT4 expressed in HEK293 cells by [3H]GABA uptake assay.

Experiment [2] has as its target Sodium- and chloride-dependent GABA transporter 1 (Mus musculus) (UniProt P31648). In words: Inhibition of mouse GAT1 expressed in HEK293 cells assessed as remaining [3H]GABA uptake at 100 uM by [3H]GABA uptake assay. An outline of the steps:
(§1)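 Transfected HEK293 cells (mGAT1–4) tested for [3H]GABA uptake at 100 µM test substance. Remaining uptake is expressed against a control without inhibitor.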

Experiment [3] has as its target T2, GABA transporter 2 (Mus musculus) (UniProt P31651).
T2 sequence (whole entry): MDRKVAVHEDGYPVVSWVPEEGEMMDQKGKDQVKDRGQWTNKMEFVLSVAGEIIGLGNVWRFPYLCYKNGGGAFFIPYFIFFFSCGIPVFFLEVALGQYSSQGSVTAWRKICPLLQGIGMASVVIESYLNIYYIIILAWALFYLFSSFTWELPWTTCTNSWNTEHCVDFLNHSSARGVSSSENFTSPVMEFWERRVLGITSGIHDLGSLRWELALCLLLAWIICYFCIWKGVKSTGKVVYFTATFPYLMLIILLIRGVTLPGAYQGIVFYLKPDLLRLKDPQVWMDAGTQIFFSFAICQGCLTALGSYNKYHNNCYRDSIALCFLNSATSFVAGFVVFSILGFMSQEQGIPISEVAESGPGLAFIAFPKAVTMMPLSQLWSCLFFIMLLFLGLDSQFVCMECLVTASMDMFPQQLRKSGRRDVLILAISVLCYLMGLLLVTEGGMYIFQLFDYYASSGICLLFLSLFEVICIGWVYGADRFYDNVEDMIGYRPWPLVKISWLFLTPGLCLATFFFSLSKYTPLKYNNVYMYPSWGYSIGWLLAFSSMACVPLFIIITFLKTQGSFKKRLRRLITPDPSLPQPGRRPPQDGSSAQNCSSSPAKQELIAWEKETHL
In words: Inhibition of mouse GAT2 expressed in HEK293 cells assessed as remaining [3H]GABA uptake at 100 uM by [3H]GABA uptake assay. A digest of the protocol: as §1

Experiment [4] concerns the target T3, GABA transporter 3 (Mus musculus) (UniProt P31649).
T3 sequence (whole entry): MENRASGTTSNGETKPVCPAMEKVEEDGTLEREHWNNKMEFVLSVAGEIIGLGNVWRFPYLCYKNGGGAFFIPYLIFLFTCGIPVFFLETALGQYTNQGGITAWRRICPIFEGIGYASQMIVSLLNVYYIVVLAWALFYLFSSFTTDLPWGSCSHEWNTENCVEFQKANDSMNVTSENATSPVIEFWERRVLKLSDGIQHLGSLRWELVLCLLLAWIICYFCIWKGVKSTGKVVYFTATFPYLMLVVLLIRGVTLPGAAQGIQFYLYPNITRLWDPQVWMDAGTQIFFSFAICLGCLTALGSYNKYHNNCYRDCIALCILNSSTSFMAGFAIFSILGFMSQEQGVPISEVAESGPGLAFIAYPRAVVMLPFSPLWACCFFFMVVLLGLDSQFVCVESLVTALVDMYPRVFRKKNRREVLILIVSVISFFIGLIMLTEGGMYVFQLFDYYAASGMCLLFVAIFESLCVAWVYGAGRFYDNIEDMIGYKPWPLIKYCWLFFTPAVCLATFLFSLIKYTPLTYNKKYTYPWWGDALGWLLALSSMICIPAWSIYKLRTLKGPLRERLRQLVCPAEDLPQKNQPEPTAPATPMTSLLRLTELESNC
In words: Inhibition of mouse GAT3 expressed in HEK293 cells assessed as remaining [3H]GABA uptake at 100 uM by [3H]GABA uptake assay. A digest of the protocol:
as §1

Broadly, the IC50 is the concentration needed to halve the response being measured.

Consider `COc1ccc(C(OCCN2CCC[C@@H]2[C@H](O)C(=O)O)(c2ccc(OC)cc2)c2ccc(OC)cc2)cc1` (racemic), for which, in experiment [1], inhibition was half-maximal at 6.61 µM (IC50). For the same molecule, the figures for the Activity in experiment [2], in experiment [3] and in experiment [4] were 80%, 64% and 70%, respectively.
